# Screening data (PubChem)
# Many of the other results were omitted from the sample, so hits are more common in it than they were.
# Yeast eIF2B: GCN4-lacZ reporter reduction in eIF2B-epsilon mutant yeast, primary screen, S. cerevisiae, eIF2B-epsilon R284H, Beta-Glo luminescence | inhibition, % at 25 µM (by protocol) | hit rate 0.91% among 27,000 | AID 688, 2007;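 active means mutant luminescence inhibited past about 50% while wild type luminescence and mutant growth stay under set limits, limit read from the data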
#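 Assay system: yeast eIF2B-epsilon R284H mutant carrying GCN4–beta-galactosidase fusion / Buffer or medium: YPD / Incubation: 16 h growth with compound at 30 °C, 90 min Beta-Glo step / Detection: Beta-Glo luminescence after Z-buffer lysis, growth by 595 nm absorbance / Read-out: % inhibition of reporter signal and growth versus controls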
# Numbers without * were called inactive.
SMILES,Yeast eIF2B
Cc1csc(NC(=O)CSc2nc(C)cs2)n1,15.9
Cc1nc(NC(=O)CN(C)S(=O)(=O)c2ccc(Br)cc2)sc1C,15.2
Cc1ccc2nc(NCCCO)[nH]c2c1,10.6
CC1CCN(C(=O)CSc2nnc(-c3cc4ccccc4cc3O)n2Cc2ccco2)CC1,9.0
Cc1cc(C)c(C(N)=O)c(NCCc2ccccc2)n1,-14.4
CCOC(=O)c1cc2occc2n1CC(=O)NCCOC,-17.4
CCC(=O)N1CCc2cc(S(=O)(=O)NC(C(=O)NCc3ccc(F)cc3)C(C)C)ccc21 (stereo not given),27.3
CC(C)NC(=O)c1cc(-n2cnnc2)ccc1Cl,-5.9
Cc1ccc(CC2CC(=O)N(c3nc4ccccc4n3C)C2=O)cc1 (stereo not given),29.3
CCOc1ccc(S(=O)(=O)NCc2ccc(OC)cc2)c2cccnc12,21.4
COc1ccccc1NC(=O)N1CCC(c2nnc(SCC(N)=O)n2C)CC1,-36.6
CCOc1ccc(NC(=O)CC2CC(C)(C)OC2=O)cc1 (stereo not given),6.3
CC(OC(=O)CN1C(=O)NC(C)(C)C1=O)C(=O)c1ccccc1 (stereo not given),22.7
Cc1c(C(N)=O)sc2nc(-c3ccccc3)cn12,17.5
CSc1cccc(NC(=O)CN(Cc2ccc(Cl)cc2)S(C)(=O)=O)c1,18.4
COc1ccccc1Nc1nc(C)cc(C)c1C(N)=O,52.1*
O=C(CSCc1ccc(F)cc1)NCc1ccco1,26.6
CC(=O)N1CCc2cc(S(=O)(=O)NC(C(=O)NCc3ccccc3)C(C)C)ccc21 (stereo not given),7.2
COc1ccccc1NC(=O)c1ccccc1NS(C)(=O)=O,12.9
CCOC(=O)COc1ccc(S(=O)(=O)NCc2ccco2)cc1,53.5*
Cc1ccc(C)c(N2CCN(S(=O)(=O)c3ccc4c(c3)CCC(=O)N4)CC2)c1,22.5
Oc1ccc(Br)cc1CN1CCCCCCC1,11.7
COC(=O)c1cc2occc2n1CC(=O)Nc1cc(OC)cc(OC)c1,7.4
CC(C)c1cc(NC(=O)CSc2nnc(-c3ccccc3F)n2C)on1,4.9
CCOC(=O)C(NC(=O)CC)(N1CCc2ccccc2C1)C(F)(F)F (stereo not given),18.7
SMILES,Yeast eIF2B
CC12CCC(C(=O)Nc3cc(Cl)ccc3Cl)(C/C1=N\O)C2(C)C (stereo not given),21.3
COc1cc(-c2ccc(NC(=O)CN3CCCCC3)c(OC)c2)ccc1NC(=O)CN1CCCCC1,-18.9
COC(=O)C(NC(=O)c1ccco1)(Nc1nc(C)cs1)C(F)(F)F (stereo not given),52.0*
CCC(=O)NCCSc1c[nH]c2ccccc12,61.5*
Cc1ccc(C(CC(=O)O)Nc2nc(N3CCOCC3)nc(N3CCOCC3)n2)cc1 (stereo not given),12.8
CCOC(=O)C1CCN(C(=O)c2sc3nc(-c4ccc(F)cc4)cn3c2C)CC1,11.1
CCCCC(=O)Nc1ccc(N2CCN(S(C)(=O)=O)CC2)cc1,61.9*
COc1ccc(C(=O)COC(=O)CN2C(=O)NC(C)(C)C2=O)cc1OC,60.0*
Cc1cc(=O)oc2cc(OCC(=O)N3CCc4ccccc4C3)ccc12,13.2
Cc1ccc(C)c(S(=O)(=O)N2CCN(C(=O)Cn3c(C(F)(F)F)nc4ccccc43)CC2)c1,-2.0
CCC(C)(C)n1nnnc1CN(Cc1cccs1)Cc1cc2cc(OC)ccc2[nH]c1=O,64.1*
COc1cc(S(=O)(=O)N(Cc2cccnc2)Cc2ccco2)ccc1-n1cnnn1,52.9*
CS(=O)(=O)N(CC(=O)NCc1ccc2c(c1)OCO2)Cc1ccc(Cl)cc1,10.2
CCC1C(=O)Nc2nc(-c3ccccc3)c(-c3ccccc3)n2N=C1C (stereo not given),3.3
CCn1c(=O)cc(OCC(=O)N(C)C2CCCCC2)c2ccccc21,22.5
O=C(c1cccc(S(=O)(=O)N2CCCCC2)c1)N1CCN(S(=O)(=O)c2ccc(F)cc2)CC1,5.5
O=C(Nc1ccncc1)c1cc2ccccc2oc1=O,50.3*
O=C(CSc1nc(-c2ccco2)cc(C(F)(F)F)n1)NCCc1ccccc1,20.5
CCc1nnc(NC(=O)[C@@H](NC(=O)c2cccc(S(=O)(=O)N3CCOCC3)c2)C(C)C)s1,2.5
COc1cc(S(=O)(=O)N(Cc2ccccn2)Cc2ccco2)ccc1-n1cnnn1,-2.0
N#CC(c1ccc(Cl)cc1)c1ccc(Cl)nn1 (stereo not given),24.7
O=C(C1CCCN(c2ncccn2)C1)N1CCc2ccccc21 (stereo not given),-9.4
COc1ccc2[nH]c(=O)c(CN(Cc3nnnn3Cc3ccccc3)CC3CCCO3)cc2c1 (stereo not given),-7.2
CN(Cc1c(F)cccc1Cl)c1ccc(S(=O)(=O)N2CCOCC2)cn1,57.4*
CC(C)NC(=O)CSc1nc2ccccc2c(=O)n1CCCOC(C)C,-4.6
SMILES,Yeast eIF2B
CCCCCC(=O)Nc1ccc(N2CCN(C(=O)CCC)CC2)cc1,5.2
CCC1(C)Cc2ccccc2-c2nc(NCCCO)n(-c3ccccc3)c(=O)c21 (stereo not given),31.9
COc1ccc(-c2cnn(C3CCS(=O)(=O)C3)c2N)cc1 (stereo not given),15.7
O=c1c(Cl)c(NCCCO)cnn1-c1nc2ccccc2[nH]1,55.8*
CC(C)(C)CC(=O)Nc1ccc(Nc2ccccc2)cc1,3.9
CC(=O)Oc1ccc(N(C(C)=O)S(=O)(=O)c2cccs2)c2ccccc12,15.4
Cc1cc2c(c(=O)n1CCCn1ccnc1)C(c1ccco1)C(C#N)=C(N)O2 (stereo not given),-21.9
Cc1ccn(C(=O)c2cc3ccccc3oc2=O)n1,17.7
